# Results published in PMC10630944 (Molecular Pharmaceutics, 2023).
# Assays:
# [1] = In vitro stability in mouse serum; type: in vitro ADME; conditions: room temperature, 24 h of incubation, iTLC, average of three independent samples
# H446 cells [2] = assay: Cellular uptake / binding ratio, H446 cells; type: cell-based, human
# Outline: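 Cells were grown in RPMI-1640 with 10% FCS at 37 °C and 5% CO2. Suspensions of 5 × 10^6 cells in PBS, in low-bind tubes, got 3.7 kBq and were agitated at 37 °C for 1, 3 or 6 h. Cells were then pelleted and rinsed twice with ice-cold PBS, and pellets and pooled supernatant/washes were gamma-counted. Parallel tubes held unlabeled peptide as blocker for nonspecific binding. Three independent experiments were run in triplicate.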
# A549 cells [3] = assay: In vitro cytotoxicity; type: cell-based, human; conditions: 24 h exposure, low-level SSTR2 A549 cells
# H446 cells [4] = assay: DNA damage, γH2AX imaging and Western blot, H446 cells; type: cell-based, human
# Outline: (§1)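 Cells (5 × 10^4/well) were exposed for 2 h to PBS, unlabeled peptide, free 211At or test compound (1.85, 3.7, 18.5, 37 kBq), then recovered 24 h in fresh medium. For imaging, cells were fixed, permeabilized and stained with mouse anti-γH2AX (1:800). For blotting, RIPA lysates (BCA-normalized) were run on 10% SDS-PAGE and transferred to PVDF. Blocking was 5% milk for 1 h, anti-γH2AX was applied at 4 °C for 12 h, with ECL detection and GAPDH as loading control.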
# A549 cells [5] = assay: DNA damage, γH2AX imaging and Western blot, A549 cells; type: cell-based, human
# Outline: as §1
# [6] = Biodistribution in SCLC tumor-bearing BALB/c nude mice; type: in vivo
# Outline: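 H446 cells (1 × 10^7 in 0.2 mL PBS) implanted subcutaneously in left shoulder of male nude mice, 4–5 weeks, 20 ± 1 g. 211At-labelled test compound or free 211At (1110 kBq each) given in parallel via tail vein, n = 4 per group. Killed at 1, 3, 6, 12, 24 h. Tumor, main tissues and whole blood weighed and gamma-counted. Values as %ID/g (thyroid %ID/organ), mean ± s.d.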
# SCLC tumors (H446) [7] = assay: Therapeutic efficacy against SCLC; type: in vivo, BALB/c nude mice; conditions: for tumor growth compared with the PBS control group: n = 6–10
# Outline: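 Xenografts were s.c. H446 (1 × 10^7 cells) in male BALB/c nude mice, randomized 2 weeks post-inoculation. Tumor size and weight were tracked for 30 days (n = 6–10), and tumor volumes were analysed by one-way ANOVA. At day 30, formalin-fixed tumors had H&E and γH2AX immunofluorescence.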
# [8] = Adverse effects in SCLC tumor-bearing mice; type: in vivo, BALB/c nude mice
# Outline: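 H446 cells (1 × 10^7 in 0.2 mL PBS) were implanted s.c. in the left shoulder of male BALB/c nude mice aged 4–5 weeks (20 ± 1 g). Mice were randomized at 2 weeks and given i.v. tail-vein PBS, unlabeled peptide 5 mg/kg, or test compound (370 kBq, 1110 kBq, or 370 kBq on days 0, 3 and 7). Body weight was followed for 30 days. Blood counts were taken on days 14 and 28 (n = 4). ALT, AST, BUN and Cr were measured on day 28. Liver, spleen, kidney, stomach and lung were H&E-stained at day 30.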
# SCLC tumors (H446) [9] = assay: MHC-I and calreticulin expression in SCLC tumors; type: in vivo, BALB/c nude mice; conditions: 1110 kBq administration group, day 1, 4, and 8
# Outline: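 In nude mice bearing s.c. H446 tumors, test compound was given i.v. as 1110 kBq once or 370 kBq on days 0, 3 and 7, with PBS controls. Tumors were examined on days 1, 4 and 8 after treatment. MHC-I and calreticulin were stained by immunohistochemistry per manufacturer's instructions, and expression was quantified. Three independent experiments were run in triplicate, reported as mean ± s.d.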
# [10] = groups A, D (1110 kBq) and E (3 × 370 kBq), day 30
# [11] = groups D (1110 kBq) and E (3 × 370 kBq), day 30
substance,measurement,setting,value
N-succinimidyl-3-[^211At]astatobenzoate-Oct [[^211At]SAB-Oct],radiochemical purity (RCP) after incubation in mouse serum,[1],93%
same,binding ratio to H446 cells in comparison to A549 cells,"H446 cells [2]; 5 × 10^6 cells in PBS, 3.7 kBq, 37 °C, 1, 3 and 6 h, gamma counter, triplicate",significantly higher
same,binding ratio to H446 cells with Oct block,H446 cells [2]; 100-fold excesses of unlabeled Oct as blocking agent,markedly decreased
same,in vitro cytotoxicity to A549 cells,A549 cells [3],specifically killed SSTR2-positive SCLC cells but not low-level SSTR2 A549 cells
same,"γH2AX protein, Western blot, H446 cells","H446 cells [4]; 1.85, 3.7, 18.5, or 37 kBq",visually increased
same,level of γH2AX in H446 cells compared to PBS,"H446 cells [4]; 18.5 and 37 kBq, ****P < 0.001",distinct dose-dependent increase
same,"γH2AX protein expression, Western blot, A549 cells","A549 cells [5]; 1.85, 3.7, 18.5, or 37 kBq",slightly expressed only when the dose reached 18.5 or 37 kBq
same,level of γH2AX in A549 cells compared to PBS,"A549 cells [5]; 37 kBq, ***P < 0.001, still much lower than in H446",slightly higher
same,uptake in the lung and intestines,[6]; 1110 kBq i.v.,physiologically high uptake
same,radioactivity uptake in the thyroid,"[6]; 1110 kBq i.v., 1 to 24 h",low radioactivity uptake
same,stomach uptake at 1 h postinjection,"[6]; 1110 kBq i.v., 1 h, n = 4, mean ± s.d., gamma counter",17.99 ± 19.65 % ID/g
same,maximum tumor uptake,"[6]; 1110 kBq i.v., 3 h postinjection, n = 4, mean ± s.d.",11.46 ± 4.35 % ID/g
same,radioactivity in all tissues after 24 h,"[6]; 1110 kBq i.v., 24 h",Low levels of radioactivity
same,stomach uptake at 24 h,"[6]; 1110 kBq i.v., 24 h, n = 4, mean ± s.d.",2.87 ± 0.86 % ID/g
same,deastatination in vivo,"[6]; observed in the spleen, lung, and stomach",slight deastatination
same,tumor cell necrosis in H&E assay,"SCLC tumors (H446) [7]; 1110 kBq, day 30, compared with PBS and unlabeled octreotide groups",highest cell necrosis
same,clusters of γH2AX foci in dissected tumors,"SCLC tumors (H446) [7]; 1110 kBq, day 30 after injection",still visible
same,tumor growth compared with the PBS control group,"SCLC tumors (H446) [7]; group C, single i.v. injection 370 kBq, monitored 30 days",significantly inhibited
same,tumor growth compared with the PBS control group,"SCLC tumors (H446) [7]; group D, single i.v. injection 1110 kBq, monitored 30 days",significantly inhibited
same,tumor growth compared with the PBS control group,"SCLC tumors (H446) [7]; group E, 3 times 370 kBq on days 0, 3, and 7, monitored 30 days",significantly inhibited
same,liver or kidney biochemical function,[8]; 1110 kBq,did not significantly alter
same,leukocytopenia or weight loss,[8]; 1110 kBq doses,not observed
same,leukocytopenia,"[8]; 1110 kBq group, day 28",No leukocytopenia
same,Bun values,"[8]; 1110 kBq, day 28, P > 0.05",trend of decreased Bun values
same,"blood cells (leukocyte, lymphocyte, thrombocyte, erythrocyte counts, hematocrit, hemoglobin)","[8]; day 14 and day 28 postinjection, 1110 kBq or multiple dosing, n = 4",no significant change
same,difference in ALT and AST concentrations between each group,"[8]; day 28, P > 0.05, groups A–E",not significant
same,difference in Bun and Cr concentrations between treatments,"[8]; day 28, P > 0.05, groups A–E",not significant
same,liver H&E,[8]; [10],No obvious morphological difference
same,lung H&E,[8]; [10],no obvious abnormalities
same,kidney H&E,[8]; [11],brush border of a few renal tubular epithelial cells was slightly exfoliated
same,stomach H&E,[8]; [11],mild exfoliation of extensive mucosal epithelium
same,expression of MHC-I and calreticulin in tumor over time,SCLC tumors (H446) [9],first increasing and then decreasing
